Test results from ChEMBL document CHEMBL4477197, “Antitumor Activity of Spicatoside A by Modulation of Autophagy and Apoptosis in Human Colorectal Cancer Cells” (J Nat Prod, 2016).
Calls of active or inactive are those of the source. The calls are words filed in the database; no cut-off is given here.

Tests used:
HCT-116 [1] = experiment: Induction of autophagy in human HCT116 cells assessed as accumulation of LC3-2 after 24 hrs by Western blot analysis; format: functional, cell-based
How it was run: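 HCT116 cells were cultured 24 h with the indicated concentrations. Lysates were made in SDS buffer with NaF and orthovanadate and quantified by BCA; 10–30 μg protein was separated by 6–15% SDS-PAGE and transferred to PVDF. After 5% BSA blocking, blots were probed for LC3-II, beclin 1, p62, LAMP1 and cathepsin D, with ECL detection.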

[2] = molecular target: MAP kinase p38 (Homo sapiens) (UniProt O15264+Q15759+Q16539+P53778); experiment: Induction of p38 phosphorylation in human HCT116 cells after 24 hrs by Western blot analysis; format: cell-based
HCT-116 [3] = experiment: Induction of apoptosis in human HCT116 cells at 20 uM after 48 hrs by Annexin V-FITC/propidium iodide staining based flow cytometry; format: functional
How it was run: (§1)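 HCT116 cells were treated 48 h, then resuspended in binding buffer at 1 × 10^6 cells/mL. They were stained with annexin V-FITC and PI for 20 min at room temperature in the dark, diluted and analyzed immediately by flow cytometry for annexin V-positive cells. n = 3.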

HCT-116 [4] = experiment: Induction of apoptosis in human HCT116 cells at 30 uM after 48 hrs by Annexin V-FITC/propidium iodide staining based flow cytometry; format: functional; how it was run: as §1
HCT-116 [5] = experiment: Induction of autophagy in human HCT116 cells assessed as increase in LC3-2 expression at 30 uM at 24 hrs by Western blot analysis; format: functional, cell-based
HCT-116 [6] = experiment: Induction of autophagy in human HCT116 cells assessed as increase in LAMP1 expression at 30 uM at 24 hrs by Western blot analysis; format: functional, cell-based

SMILES: C[C@H]1CC[C@@]2(OC1)O[C@H]1C[C@H]3[C@@H]4CC=C5C[C@@H](O)C[C@@H](O[C@@H]6O[C@H](C)[C@H](O)[C@H](O[C@@H]7OC[C@@H](O)[C@H](O)[C@H]7O)[C@H]6O[C@@H]6O[C@H](CO)[C@@H](O)[C@H](O)[C@H]6O)[C@]5(C)[C@H]4CC[C@]3(C)[C@H]1[C@@H]2C
- Activity (HCT-116 [1]): Dose-dependent effect
- Activity [2]: Dose-dependent effect
- Activity (HCT-116 [3]): 18.58%
- Activity (HCT-116 [4]): 24.58%
- Activity (HCT-116 [5]): Active
- Activity (HCT-116 [6]): Active
